Measured values from different studies.
ABL1 phosphorylated: Tyrosine-protein kinase ABL1, phosphorylated (ABL1, Homo sapiens, UniProt P00519)
ABL1 T315I phosphorylated: Tyrosine-protein kinase ABL1, phosphorylated (ABL1, Homo sapiens, UniProt P00519, T315I)
ABL1 F317L non-phosphorylated: Tyrosine-protein kinase ABL1, non-phosphorylated (ABL1, Homo sapiens, UniProt P00519, F317L)
ABL1 Q252H non-phosphorylated: Tyrosine-protein kinase ABL1, non-phosphorylated (ABL1, Homo sapiens, UniProt P00519, Q252H)
ABL1 Y253F: Tyrosine-protein kinase ABL1 (ABL1, Homo sapiens, UniProt P00519, Y253F)
ABL1 F317I non-phosphorylated: Tyrosine-protein kinase ABL1, non-phosphorylated (ABL1, Homo sapiens, UniProt P00519, F317I)
ABL1 non-phosphorylated: Tyrosine-protein kinase ABL1, non-phosphorylated (ABL1, Homo sapiens, UniProt P00519)
ABL1 Y253F phosphorylated: Tyrosine-protein kinase ABL1, phosphorylated (ABL1, Homo sapiens, UniProt P00519, Y253F)
ABL1 E255K phosphorylated: Tyrosine-protein kinase ABL1, phosphorylated (ABL1, Homo sapiens, UniProt P00519, E255K)
ABL1 M351T phosphorylated: Tyrosine-protein kinase ABL1, phosphorylated (ABL1, Homo sapiens, UniProt P00519, M351T)

SMILES	target	assay	setting	remaining binding [%]
CN(C)c1nccc(-c2cnc3ncccn23)n1	Tyrosine-protein kinase ABL1 (ABL1, Homo sapiens, UniProt P00519, M351T)	binding	1 µM	78
O=C(c1ccc(Nc2ncc(Cl)c(-c3ccc(Cl)s3)n2)cc1)N1CCC(N2CCCC2)CC1	ABL1 phosphorylated	binding, competition with immobilised ligand	1 µM	4.3
COc1cnc(Nc2cccc(S(N)(=O)=O)c2)nc1N1CCN(c2ccccc2)C(=O)C1	ABL1 T315I phosphorylated	binding, competition with immobilised ligand	1 µM	77
O=C(NCC1CCOCC1)c1n[nH]cc1NC(=O)c1c(F)cccc1F	ABL1 F317L non-phosphorylated	binding, competition with immobilised ligand	1 µM	88
CO[C@H]1CC[C@H](CNc2ccc(S(=O)(=O)NC(=O)c3ccc(N4CCN(CC5=C(c6ccc(Cl)cc6)CC(C)(C)CC5)CC4)cc3Oc3cnc4[nH]ccc4c3)cc2[N+](=O)[O-])CC1	ABL1 Q252H non-phosphorylated	cell-free assay, competition with immobilised ligand	1 µM	81
CN(C)c1nccc(-c2cnn3ncccc23)n1	ABL1 Y253F	binding	1 µM	86
O=C(O)[C@@H]1[C@@H](Cn2nnc3ccccc3c2=O)CC[C@H]1C(=O)c1ccc(OCCC2CCOCC2)cc1	ABL1 F317I non-phosphorylated	binding, competition with immobilised ligand	1 µM	82
N[C@@H]1CCN(c2nccc(-c3cnn4ncccc34)n2)C1	Tyrosine-protein kinase ABL1 (ABL1, Homo sapiens, UniProt P00519, E255K)	binding	1 µM	100
O=C(NCCCN1CCOCC1)c1ccc(Nc2nccc(-c3cc4ccccc4s3)n2)cc1	ABL1 non-phosphorylated	binding, competition with immobilised ligand	1 µM	37
CCOCCn1cc(C(=O)Nc2ccc(-n3nc(-c4cccnc4)cc3C(F)(F)F)cn2)ccc1=O	ABL1 T315I phosphorylated	cell-free assay, competition with immobilised ligand	1 µM	96
Nc1ncc2c(n1)-c1c([nH]c3ccc(C#CC4CC4)cc13)CCCC2	Tyrosine-protein kinase ABL1, phosphorylated (ABL1, Homo sapiens, UniProt P00519, H396P)	binding, competition with immobilised ligand	1 µM	93
C[C@@H](c1ccc(-n2cnc3c(N)ncnc32)cc1)N1CCc2nn(C)c(Cc3ccccc3)c2C1=O	ABL1 Y253F phosphorylated	binding, competition with immobilised ligand	0.1 µM	47
O=C(c1ccc(Nc2ncc(Cl)c(-c3cc4ccccc4s3)n2)cc1)N1CCC(N2CCCC2)CC1	ABL1 E255K phosphorylated	binding, competition with immobilised ligand	1 µM	13
COc1cc(-c2cn(C3CCc4ccccc4N(CC(F)(F)F)C3=O)nn2)ccc1-n1ccc(C)n1 (stereo not drawn)	ABL1 Y253F phosphorylated	cell-free assay, competition with immobilised ligand	1 µM	87
C=CC(=O)N1CCC(C(=O)NCC(=O)N2CCN(c3nc(-c4cnc(N)nc4C(F)F)nc(N4CCOCC4)n3)CC2)CC1	Tyrosine-protein kinase ABL1, phosphorylated (ABL1, Homo sapiens, UniProt P00519, Q252H)	binding, competition with immobilised ligand	1 µM	100
O=C(NCCCN1CCOCC1)c1ccc(Nc2ncc(Cl)c(-c3ccc(Cl)s3)n2)cc1	ABL1 non-phosphorylated	binding, competition with immobilised ligand	1 µM	26
O=C(Nc1c[nH]nc1C(=O)NC1CCNCC1)c1cc(F)cc(F)c1	ABL1 phosphorylated	binding, competition with immobilised ligand	1 µM	100
CC1CCCN1c1nccc(-c2cnn3ncccc23)n1 (stereo not drawn)	Tyrosine-protein kinase ABL1 (ABL1, Homo sapiens, UniProt P00519, Q252H)	binding	1 µM	97

SMILES	target	assay	setting	remaining binding [%]
CC(C)(C)c1ccc(-c2nc(CBr)nn2-c2cccc(O)c2)cc1	ABL1 E255K phosphorylated	cell-free assay, competition with immobilised ligand	10 µM	74
COc1ncc2cc3ccccc3nc2c1C#N	ABL1 non-phosphorylated	cell-free assay, competition with immobilised ligand	5 µM	100
CN1CCN(c2ccc(Nc3nccc(-c4ccccc4)n3)cc2C(F)(F)F)CC1	Tyrosine-protein kinase ABL1 (ABL1, Homo sapiens, UniProt P00519, F317L)	binding	10 µM	66
c1cncc(-c2cccc(Nc3nccc(NC4CCCCC4)n3)c2)c1	ABL1 F317I non-phosphorylated	binding, competition with immobilised ligand	10 µM	100
C[C@@H]1CCN(c2nccc(-c3cnn4ncccc34)n2)C1	ABL1 Y253F	binding	1 µM	88
CCN1CCN(Cc2ccc(C(=O)Nc3ccc(C)c(Oc4ccc5c(c4)CC(=O)N5)c3)cc2C(F)(F)F)CC1	ABL1 T315I phosphorylated	binding, competition with immobilised ligand	1 µM	88
CNC(=O)[C@@H]1CC[C@@H](n2c(-c3ccc4cnccc4c3)nc3ccc(C(=O)NCc4cccc(C(N)=O)c4)cc32)C1	ABL1 non-phosphorylated	binding, competition with immobilised ligand	1 µM	69
CN(CCCC(F)(F)F)c1nccc(-c2cnn3ncccc23)n1	ABL1 Y253F	binding	1 µM	89
O=C(c1ccc(Nc2nccc(-c3cc4ccccc4s3)n2)cc1)N1CCC(N2CCCC2)CC1	Tyrosine-protein kinase ABL1, phosphorylated (ABL1, Homo sapiens, UniProt P00519, F317I)	binding, competition with immobilised ligand	1 µM	99
CN(c1nccc(-c2cnn3ncccc23)n1)C1CC1	ABL1 non-phosphorylated	binding	1 µM	100
O=C(NCc1ncc(C(F)(F)F)cc1Cl)c1ccc2c(c1)C1(CCS(=O)(=O)CC1)[C@@H](C1CC1)N2S(=O)(=O)c1ccc(F)cc1	ABL1 M351T phosphorylated	cell-free assay, competition with immobilised ligand	1 µM	94
COc1cnc(Nc2cccc(S(N)(=O)=O)c2)nc1N1CCN(c2ccccc2)CC1	Tyrosine-protein kinase ABL1, non-phosphorylated (ABL1, Homo sapiens, UniProt P00519, T315I)	binding, competition with immobilised ligand	1 µM	89
N#Cc1ccc(Nc2ccc3[nH]c(=O)[nH]c3c2)c(Cl)c1	ABL1 F317L non-phosphorylated	cell-free assay, competition with immobilised ligand	1 µM	100
Cc1cnc(Nc2ccc(C(=O)N3CCC(N4CCCC4)CC3)cc2)nc1-c1cc2ccccc2s1	ABL1 Q252H non-phosphorylated	binding, competition with immobilised ligand	1 µM	1.1
C[C@@H]1CN(c2cc(-c3n[nH]c4ccc(OC5(C)CC5)cc34)ncn2)C[C@H](C)O1	ABL1 phosphorylated	cell-free assay, competition with immobilised ligand	0.1 µM	67
CN(C)c1ncc(F)c(-c2cnn3ncccc23)n1	ABL1 phosphorylated	binding	1 µM	82
N#Cc1ccccc1CSc1nnc2c(n1)[nH]c1ccccc12	ABL1 non-phosphorylated	binding, competition with immobilised ligand	10 µM	86
O=C(NS(=O)(=O)c1ccc(NCC2CCOCC2)c([N+](=O)[O-])c1)c1ccc(N2CCN(Cc3ccc(C(F)(F)F)cc3-c3ccc(Cl)cc3)CC2)cc1Oc1cnc2[nH]ccc2c1	ABL1 M351T phosphorylated	cell-free assay, competition with immobilised ligand	1 µM	100
